Experimental data: ChEMBL document CHEMBL1127741, “4-[(Alkylamino)methyl]furo[3,2-c]pyridines: a new series of selective kappa-receptor agonists” (J Med Chem, 1994)

System: Mus musculus
Assay: Antinociceptive activity was measured using the mouse acetylcholine-induced abdominal constriction test following subcutaneous administration of the compound
Type: functional
Settings: Abdomen, sc
Procedure, shortened: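 Male/female not stated; mice dosed subcutaneously, then challenged with acetylcholine to provoke abdominal constrictions. Inhibition of constrictions scored, and an ED50 (mg/kg, sc) derived for each compound.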

Row | Structure (SMILES) | ED50 [µg/kg]
1 | Cc1cc2c(o1)CCN(C(=O)Cc1ccc(Cl)c(Cl)c1)C2CN1CCC(O)C1 (stereo unspecified) | 12
2 | O=C(Cc1ccc(Cl)c(Cl)c1)N1CCc2occc2[C@H]1CN1CC[C@@H](O)C1 | 30
3 | O=C(Cc1ccc(Cl)c(Cl)c1)N1CCc2occc2C1CN1CCCC1 (stereo unspecified) | 30
4 | O=C(Cc1ccc(Cl)c(Cl)c1)N1CCc2c(O)cccc2C1CN1CCCC1 (stereo unspecified) | 3
5 | O=C(Cc1ccc(Cl)c(Cl)c1)N1CCC2(CC1CN1CCCC1)OCCO2 (stereo unspecified) | 1
6 | O=C(Cc1ccc(Cl)c(Cl)c1)N1CCc2occc2C1CN1CC=CCC1 (stereo unspecified) | 4
7 | O=C(Cc1ccc(Cl)c(Cl)c1)N1CCc2occc2C1CN1CCC(O)C1 (stereo unspecified) | 2
8 | O=C(Cc1ccc(Cl)c(Cl)c1)N1CCc2c(O)cccc2C1CN1CCC(O)C1 (stereo unspecified) | 84
9 | O=C(Cc1ccc(Cl)c(Cl)c1)N1CCc2occc2[C@@H]1CN1CC[C@H](O)C1 | 1.5
10 | O=C1CCN(CC2c3ccoc3CCN2C(=O)Cc2ccc(Cl)c(Cl)c2)C1 (stereo unspecified) | 19
11 | O=C(Cc1ccc(Cl)c(Cl)c1)N1CCc2occc2C1CN1CC[C@H](O)C1 (single isomer, unassigned) | 1
